Only some compounds are listed: those with a hit (about 1.2% of all), similar ones and a draw of the others.
CSN inh: inhibitors of CSN-mediated cullin deneddylation, primary screen, biochemical, fluorescence polarization, uHTS; actives 0.38% (n = 360,000); AID 651999, 2013; inhibition, % at 12.5 µM; Purified CSN, SCF-Nedd8-OG deneddylation; COP9 signalosome complex subunit 5 (Homo sapiens), Q92905;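 active = pattern-corrected inhibition above about 35%, with an unprinted fluorescence ratio check between 0.5 and 1.5, limit read from the data, passing the limit was not always enough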;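 note: 0% = enzyme with substrate and 100% = substrate without enzyme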
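Assay system: purified human Csn5 enzyme expressed in HEK293T cells; measure: % inhibition; also added: SCFSkp2-Nedd8OG substrate at 10 nM final; technique: fluorescence polarization; times: reaction 90 min, room temperature; medium: Tris buffer pH 7.5, NaCl, DTT, Tween-20, trehalose, ovalbumin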
HNF4A DNA FP: change in binding of human HNF4A to DNA, primary screen, biochemical, fluorescence polarization, FITC-DNA | Hepatocyte nuclear factor 4-alpha (Homo sapiens), P41235 | 1 h | activity change, % at 10 µM | actives 0.3% (n = 360,000); in the data active = activity change above about 30%, passing the limit was not always enough
Target sequence (P41235 whole entry, looked up): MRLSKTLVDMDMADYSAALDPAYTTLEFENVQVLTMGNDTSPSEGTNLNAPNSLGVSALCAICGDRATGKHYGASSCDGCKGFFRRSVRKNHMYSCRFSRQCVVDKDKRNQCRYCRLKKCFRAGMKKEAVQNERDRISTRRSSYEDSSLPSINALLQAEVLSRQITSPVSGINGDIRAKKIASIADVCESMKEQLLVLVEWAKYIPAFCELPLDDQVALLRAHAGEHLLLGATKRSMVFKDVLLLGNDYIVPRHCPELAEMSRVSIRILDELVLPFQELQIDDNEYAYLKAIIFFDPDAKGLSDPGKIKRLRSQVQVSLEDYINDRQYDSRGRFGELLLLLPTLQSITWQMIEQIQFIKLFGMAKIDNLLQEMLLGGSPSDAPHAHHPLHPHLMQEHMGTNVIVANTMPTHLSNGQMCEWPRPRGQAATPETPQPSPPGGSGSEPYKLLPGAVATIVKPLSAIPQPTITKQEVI
Rtt109 Vps75: inhibitors of C. albicans Rtt109/Vps75 HAT, primary screen, biochemical, ThioGlo CoA-SH fluorescence, plate reader. actives 0.16% (n = 330,000). inhibition, % at 34.9 µM. Histone acetyltransferase RTT109 (Candida albicans (strain SC5314 / ATCC MYA-2876)), …. purified Rtt109/Vps75, 4 h;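 active = inhibition of at least 50% in every replicate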
TPT1 inh: Candida albicans TPT1 enzyme inhibitors, primary screen, biochemical, fluorescence polarization; inhibition, % at 5 µM; actives 0.81% (n = 300,000); tRNA 2'-phosphotransferase TPT1 (Candida albicans SC5314); recombinant caTPT1, FP RNA substrate dephosphorylation;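 active = inhibition above the mean of all tested compounds plus 3 SD, set per screening campaign, cut at about 24% in these data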;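 note: plate controls were DMSO alone for no effect and ferristatin control at 100 nM for full effect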
caTPT1 confirm: Candida albicans TPT1 inhibitors, confirmation, biochemical, fluorescence polarization, triplicate; shares compounds with TPT1 inh; recombinant caTPT1, RNase T1 coupled; inhibition, % at 5 µM; actives 74% (n = 2,400); AID 2149, 2009;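 active = inhibition above the primary screen limit, the mean inhibition of all tested compounds plus 3 SD, cut at about 25% in these data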
RNase T1 inh: RNase T1 inhibitors, counter-screen for TPT1 inhibitor project, biochemical, fluorescence polarization | shares compounds with TPT1 inh | RNase T1 cleavage, 1536-well | actives 83% (n = 2,400) | inhibition, % at 5 µM;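 active = inhibition above the solvent-only control well mean plus 3 SD, limit set per screening run, cut at about 23% in these data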;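 note: plate controls were DMSO wells with enzyme for no effect and wells without RNase T1 for full effect; inhibitors block cleavage so intact labeled substrate keeps polarization high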
Target sequence (P00651 whole entry, looked up): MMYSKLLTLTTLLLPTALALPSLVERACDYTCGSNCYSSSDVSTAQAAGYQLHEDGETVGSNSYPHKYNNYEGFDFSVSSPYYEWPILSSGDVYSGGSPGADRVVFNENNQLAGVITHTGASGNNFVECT
Numbers without * were called inactive; ? = inconclusive; / = no result given.

SMILES | CSN inh | HNF4A DNA FP | Rtt109 Vps75 | TPT1 inh | caTPT1 confirm | RNase T1 inh
Cc1cc(/C=C(/C#N)c2nc3ccccc3[nH]2)c(C)n1-c1ccccc1C(=O)O | 30 | 5 | 18 | 24 | / | /
COC(=O)c1sc2cc([N+](=O)[O-])cc(SCC(C)C)c2c1N | 21 | 29 | 10 | 43* | 29* | 41*
CN(C)c1ccc(/C=C2\N=C(C(C)(C)C)OC2=O)cc1 | 20 | 11 | -1 | 117* | 129* | 140*
COc1cc(C(=O)CCN2CCC(c3ccccc3)C2)cc(OC)c1OC (centres undefined) | -5 | 1 | 95* | 2 | / | /
CC(=O)NC1=NC(=O)/C(=C/c2cn(C(C)=O)nc2-c2ccccc2)S1 | 11 | 16 | 27 | 31* | 35* | 47*
O=C(CCCN1C(=O)/C(=C\c2ccccc2)SC1=S)Nc1ccc(O)cc1C(=O)O | 3 | -3 | ? | 0 | / | /
Cc1ccc(S(=O)(=O)c2cc3c(=O)n4ccccc4nc3n(Cc3ccco3)c2=N)cc1C | / | / | / | 25* | 18 | 21
CC1(c2cccc(Br)c2)NC(=O)N(CC(=O)Nc2ccc(F)cc2)C1=O (centres undefined) | 2 | 3 | 2 | -2 | / | /
O=C1N(Cc2cccc(Cl)c2)C[C@@H]2C[C@@H](c3c[nH]c4ccccc34)N3CCC[C@@]123 | 49* | 85* | -3 | 26* | 30* | 40*
O=C1/C(=C/c2ccccn2)COc2ccccc21 | 1 | -2 | 0 | 1 | / | /
CCOC(=O)c1sc(N)c(C#N)c1COC(=O)CNC(=O)c1cc(OC)c(OC)c(OC)c1 | 71* | 99* | 3 | 79* | 92* | 103*
Cc1ccc(-c2nnn3c2nc(NCCc2ccc(S(N)(=O)=O)cc2)c2ccccc23)cc1 | 36* | 9 | -3 | 2 | / | /
CC(C)C[C@@H](C(=O)NCc1ccco1)N1C(=O)N2CCc3c([nH]c4ccccc34)[C@@]2(C)C1=O | 7 | 3 | 0 | 1 | / | /
S=c1[nH]nc(Cc2cccs2)n1-c1ccccc1 | -2 | -2 | -4 | 0 | / | /
CC(=O)/C(=N/Nc1ccccc1Cl)Sc1nnc(C(O)c2ccccc2)n1-c1ccccc1 (centres undefined) | -6 | 0 | -3 | 48* | 6 | 6
N=C1/C(=C/c2ccc(-c3cccc(C(=O)O)c3)o2)C(=O)N=C2SC=C(c3ccccc3)N12 | 77* | -11 | -4 | 74* | 84* | 92*
COc1ccc(C2=NNC(c3cc(Cl)cc4c3OCOC4)C2)c(O)c1 (centres undefined) | / | / | / | 37* | 19 | 28*
O=C(O)c1ccc(/C=C2\SC(=S)N(Nc3ccccc3)C2=O)cc1 | 0 | 3 | 19 | 6 | / | /
OC(c1ccc(F)cc1)c1nc(-c2cncnc2)cs1 (centres undefined) | 0 | -2 | / | / | / | /
N#Cc1c(SCC(=O)Nc2nncs2)sc2c(O)cc(=O)[nH]c12 | 34 | -34 | -1 | 76* | 9 | 15
c1ccc(-n2cnnc2SCc2nc3ccccc3s2)cc1 | 10 | 18 | 2 | 33* | 49* | 61*
Oc1ccc(Nc2nc3ccccc3nc2Nc2ccc(O)cc2)cc1 | 29 | 44* | 29 | 52* | 49* | 67*
Cc1cc(/C=C2\SC(=S)NC2=O)c(C)n1C1CC1 | 31 | 56* | -5 | 74* | 107* | 117*
COc1ccc(/C=C2/SC(c3ccc(C)cc3)=NC2=O)cc1OC | 98 | 101 | 24 | 112* | 80* | 85*
CCc1ccc(-c2cc(C(=O)Nc3c(C)n(C)n(-c4ccccc4)c3=O)c3ccccc3n2)s1 | 7 | 19 | -6 | 25* | 33* | 43*
SMILES | CSN inh | HNF4A DNA FP | Rtt109 Vps75 | TPT1 inh | caTPT1 confirm | RNase T1 inh
CCCCn1c(N)c(N(CC(C)C)C(=O)CC2CCCC2)c(=O)[nH]c1=O | -7 | 0 | 1 | 4 | / | /
CCOC(=O)Oc1c(OC)cc(C(=O)O[C@@H]2C[C@@H]3CN4CCc5c([nH]c6cc(OC)ccc56)[C@H]4C[C@@H]3[C@H](C(=O)OC)[C@H]2OC)cc1OC | 0 | 32 | -5 | 45* | 42* | 53*
CC1=NOC(=O)/C1=C/c1ccc(N(C)C)cc1 | / | / | / | 78* | 97* | 114*
O=C1NC(C2CC3C=CC2C3)Nc2ccccc21 (centres undefined) | -2 | 3 | / | / | / | /
Cc1[nH]c2ccccc2c1/C=C/C(=O)c1ccccc1 | 15 | 24 | -10 | 32* | 63* | 75*
Cc1ccc(-n2c(O)c(/C=N/NC(=O)C3COc4ccccc4O3)c3ccccc3c2=O)cc1 (centres undefined) | 7 | 5 | 13 | 13 | / | /
COc1ccc(N(CC(=O)N/N=C/c2ccc(-c3ccc([N+](=O)[O-])cc3)o2)S(=O)(=O)c2ccc(C)cc2)cc1Cl | 14 | 22 | -4 | 43* | 42* | 51*
CC(C)Nc1nc(SC(C)C(=O)Nc2ccccc2)nc(N(C)C)n1 (centres undefined) | -2 | 3 | 13 | 1 | / | /
O=C(COc1ccccc1[N+](=O)[O-])Nc1ccc(NC(=O)c2cc3ccccc3o2)cc1 | 17 | -1 | 1 | 2 | / | /
c1ccc(Cn2c(SCc3nc4ccccc4s3)nnc2-c2ccco2)cc1 | 45* | -20 | 5 | 17 | / | /
CCCN1CCC2(CC1)C(C#N)=C(N)Oc1c2sc2nc(C)cc(C)c12 | -2 | 1 | 5 | 24* | 19 | 27*
O/C(=C\c1ccc2ccccc2n1)c1ccncc1 | 11 | 23 | -1 | 53* | 81* | 90*
CC1(C)CC(=O)C(C=Nc2cc(C(=O)c3ccccc3)ccc2N)=C(O)C1 | 29 | 31 | -9 | 27* | 7 | 12
CCN1C(=C(C#N)C#N)C=Cc2cc(C)ccc21 | -5 | 31 | -40 | -2 | / | /
COc1ccc(OCc2cc(C(=O)N3CCOCC3)no2)c(Cl)c1 | 5 | -1 | -11 | -1 | / | /
O=C(Nc1ccc2c(c1)OCCO2)c1oc2ccccc2c1NC(=O)C1CC1 | -14 | -6 | -1 | 3 | / | /
O=C(NCc1ccccc1)c1cc(S(=O)(=O)N2CCOCC2)ccc1F | 9 | 17 | 0 | 48* | 40* | 52*
CN1C(=O)C(N=Nc2ccccc2C(=O)O)N(C)C1=S (centres undefined) | 8 | 14 | 0 | 41* | 41* | 61*

Screening data from PubChem.
